Active and inactive are the calls of the source.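 The calls were made as follows: active = inhibition of the target enzyme PAFAH2 of at least 50%, whatever the off-target enzymes show; inactive = PAFAH2 inhibition under 50%.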

Data on two molecules can be found in PubChem BioAssay AID504491 (The Scripps Research Institute Molecular Screening Center, 2011).

Holding throughout (assay): PAFAH2 inhibitors in proteome by ABPP, late-stage follow-up, selectivity assay, cell lysate, gel-based fluorescence ABPP, carbamate vs triazole urea (AID 504491)
The subject of one test is APEH. The settings on record: BW5147 mouse T-cell proteome, gel ABPP FP-Rh, 30 min, at 20 µM, hits give high values. In a few lines: (§1)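 Assay system: mouse BW5147 T-cell soluble lysate; quantity: proteome at 1 mg/mL protein; medium: Dulbecco's phosphate-buffered saline; dosing: single dose of test compound at 20 µM; timing: 30 min compound, 30 min probe, 25 °C; technique: SDS-PAGE separation with in-gel fluorescence scanning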

A further test concerns LYPLA1. The settings on record: BW5147 mouse T-cell proteome, gel ABPP FP-Rh, 30 min, at 20 µM, hits give high values. In a few lines:
as §1

In the next test the test system is LYPLA2. The settings on record: BW5147 mouse T-cell proteome, gel ABPP FP-Rh, 30 min, at 20 µM, hits give high values. In a few lines:
as §1

The test system of the next test is ESD. Conditions: BW5147 mouse T-cell proteome, gel ABPP FP-Rh, 30 min, at 20 µM, hits give high values. In outline: as §1
In test [1] the target is Platelet-activating factor acetylhydrolase 2, cytoplasmic (Mus musculus) (UniProt Q8VDG7). The settings on record: BW5147 mouse T-cell proteome, gel ABPP FP-Rh, 30 min; PAFAH2; at 20 µM; hits give high values. In a few lines:
as §1

The next test relates to ABHD11. Conditions: BW5147 mouse T-cell proteome, gel ABPP FP-Rh, 30 min, at 20 µM, hits give high values. In a few lines: as §1

Sequence of Platelet-activating factor acetylhydrolase 2, cytoplasmic (Mus musculus) (Q8VDG7 whole entry, looked up): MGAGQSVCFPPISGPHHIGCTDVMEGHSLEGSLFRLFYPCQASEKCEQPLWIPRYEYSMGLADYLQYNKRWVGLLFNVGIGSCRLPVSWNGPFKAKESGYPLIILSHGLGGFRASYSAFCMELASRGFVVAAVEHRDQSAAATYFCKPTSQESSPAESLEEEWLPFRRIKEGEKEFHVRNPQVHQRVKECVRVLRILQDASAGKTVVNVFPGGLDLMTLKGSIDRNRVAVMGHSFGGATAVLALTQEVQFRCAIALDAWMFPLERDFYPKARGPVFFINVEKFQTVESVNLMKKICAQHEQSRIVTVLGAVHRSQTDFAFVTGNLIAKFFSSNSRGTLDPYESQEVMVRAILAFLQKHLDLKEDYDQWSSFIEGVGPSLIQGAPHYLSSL

For orientation: inhibition means the relative decrease from the control value, in per cent. For `O=C(N1CCCCC1)n1ccnn1`, the inhibition (in the test with APEH; in the test with LYPLA1; with LYPLA2; in the test with ESD; in test [1]; in the test on ABHD11) was 100% in each case.
Consider `O=C(Oc1ccc([N+](=O)[O-])cc1)N1CCCCC1`, for which the inhibition with APEH was 0% (inactive); in the test on LYPLA1, 0% (inactive); in the test with LYPLA2 it was 0% (inactive); with ESD, 0% (inactive); in test [1] it was 0% (inactive); in the test with ABHD11, 100%.
